This is an account of results in ChEMBL document CHEMBL3233004, “Analogue-based design, synthesis and biological evaluation of 3-substituted-(methylenehydrazono)indolin-2-ones as anticancer agents” (Eur J Med Chem, 2014).

The subject of assay [1] is MCF7. Description: Cytotoxicity against human MCF7 cells assessed as surviving fraction at 50 uM after 48 hrs by SRB assay relative to control. The format is functional. A digest of the protocol: (§1)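 MCF-7 cells (ATCC) grown in DMEM with 10% heat-inactivated fetal calf serum. Seeded at 10⁴ cells/well and left 24 h to attach. Compounds dissolved in DMSO and diluted with saline, then given to the monolayer for 48 h at 37 °C under 5% CO₂. Cells fixed, stained 30 min with 0.4% SRB in 1% acetic acid, washed four times with 1% acetic acid, and bound dye recovered in Tris-EDTA. Colour read on an ELISA reader.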
For orientation: In SRB staining, fixed cells bind dye roughly in proportion to their protein.

Assay [2] has as its system MCF7. Description: Cytotoxicity against human MCF7 cells assessed as surviving fraction at 25 uM after 48 hrs by SRB assay relative to control. The class given is functional. A digest of the protocol:
as §1

In assay [3] the test system is MCF7. Description: Cytotoxicity against human MCF7 cells assessed as surviving fraction at 100 uM after 48 hrs by SRB assay relative to control. The class given is functional. A digest of the protocol:
as §1

The subject of assay [4] is MCF7. Description: Cytotoxicity against human MCF7 cells assessed as surviving fraction at 10 uM after 48 hrs by SRB assay relative to control. The class given is functional. A digest of the protocol: as §1
Assay [5] has as its system MCF7. Description: Cytotoxicity against human MCF7 cells assessed as surviving fraction after 48 hrs by SRB assay. The class given is functional, cell-based. As to conditions: MCF7, 48 h. A digest of the protocol:
as §1

SMILES strings stand for the structures.

Usually IC50 stands for the concentration at which inhibition is half-maximal. With `O=C1Nc2ccc(Cl)cc2/C1=N/N=C/c1ccco1`, the Ratio in assay [1] came to 0.259; in assay [2] it was 0.274; in assay [3] it was 0.231; in assay [4], 0.384. Further, the IC50 in assay [5] came to 7.75 µM.

For the compound `Cc1ccc2c(c1)/C(=N/N=C/c1cccs1)C(=O)N2`, the Ratio in assay [1] is on record as 0.099; in assay [2] it was 0.132; in assay [3], 0.137; in assay [4], 0.227. For the same compound, the IC50 in assay [5] is 6.75 µM.

Regarding `O=C1Nc2ccc(Cl)cc2/C1=N/N=C/c1cccs1`, the Ratio in assay [1] was 0.204; in assay [2], 0.31; in assay [3], 0.194; in assay [4] it was 0.619. Also, the IC50 in assay [5] was 15.3 µM.

For the compound `O=C1Nc2ccc(F)cc2/C1=N/N=C/c1cccs1`, the Ratio in assay [1] is recorded as 0.331; in assay [2], 0.505; in assay [3] it was 0.308; in assay [4] it was 0.616. In addition, the IC50 in assay [5] was 25.8 µM.

For the compound `O=C1Nc2ccccc2/C1=N/N=C/c1ccc[nH]1`, the Ratio in assay [1] turned out to be 0.395; in assay [2] it was 0.328; in assay [3] it was 0.357; in assay [4] it was 0.465. In assay [5], the IC50 was found to be 6.25 µM.

With `Cc1ccc2c(c1)/C(=N/N=C/c1ccc[nH]1)C(=O)N2`, the Ratio in assay [1] was determined as 0.221; in assay [2], 0.351; in assay [3] it was 0.206; in assay [4] it was 0.473. For the same compound, in assay [5], the IC50 stood at 9.25 µM.

As for `O=C1Nc2ccc(Cl)cc2/C1=N/N=C/c1ccc[nH]1`, the Ratio is listed as 0.238 in assay [1], 0.392 in assay [2], 0.259 in assay [3] and 0.51 in assay [4]. The IC50 in assay [5] came to 11.8 µM.

Take `O=C1Nc2ccc(F)cc2/C1=N/N=C/c1ccc[nH]1`: the Ratio in assay [1] is given as 0.456; in assay [2], 0.274; in assay [3], 0.528; in assay [4], 0.671. Moreover, the IC50 in assay [5] came to 10.8 µM.

As for `O=C1Nc2ccccc2/C1=N/N=C/c1ccco1`, the Ratio in assay [1] is listed as 0.158; in assay [2], 0.306; in assay [3], 0.333; in assay [4], 0.637. The IC50 in assay [5] came to 15.8 µM.

As for `Cc1ccc2c(c1)/C(=N/N=C/c1ccco1)C(=O)N2`, the Ratio is on record as 0.195 in assay [1], 0.213 in assay [2], 0.102 in assay [3] and 0.436 in assay [4]. For the same compound, the half-inhibitory concentration (IC50) in assay [5] came out at 8.75 µM.

For `O=C1Nc2ccc(F)cc2/C1=N/N=C/c1ccco1`, the Ratio turned out to be 0.335 in assay [1], 0.429 in assay [2], 0.257 in assay [3] and 0.667 in assay [4]. The concentration for half-maximal inhibition (IC50) in assay [5] came out at 20.3 µM.

As to `O=C1Nc2ccccc2/C1=N/N=C/c1cccs1`, the Ratio in assay [1] came to 0.522; in assay [2], 0.602; in assay [3], 0.546; in assay [4], 0.352. The IC50 in assay [5] is 8.25 µM.

As for `COc1cccc2c1C(=O)c1c(O)c3c(c(O)c1C2=O)C[C@@](O)(C(=O)CO)C[C@@H]3O[C@H]1C[C@H](N)[C@H](O)[C@H](C)O1` [DOXORUBICIN], the Ratio in assay [1] amounted to 0.098; in assay [2] it was 0.158; in assay [3], 0.125; in assay [4], 0.257. Moreover, the IC50 in assay [5] worked out at 6.1 µM.
